Values joined by “and” are separate entries in the source; they are usually repeats but may differ in a detail not shown here. Equal values may be shown once.
Key:
HEK-293T = test: Multiplex assay against HEK293T; assay type: toxicity, cell-based; settings: human, number of replicates 2
Outline: (§1)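 Values for tubulin, mitochondrial-mass and membrane-permeability phenotypes are per cents of cells with healthy nuclei. These cells were identified by CellPathfinder machine-learning gating of live cells that had been stained at seeding with Hoechst33342, BioTracker Green Microtubule Cytoskeleton Dye, MitoTracker Red and Annexin V Alexa Fluor 680 and imaged on a CQ1 microscope at 37°C and 5% CO2 after compound addition. The gating first set Hoechst high-intensity objects apart from normal cells, then split normal cells into healthy, pyknosed or fragmented nuclei, and pyknosed cells into mitotic or apoptotic.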

U2OS = test: Multiplex assay against U2OS; assay type: toxicity, cell-based; settings: human, number of replicates 2; outline: as §1
[1] = 24 h, 1 µM, compound concentration 1 uM
[2] = 24 h, 10 µM, compound concentration 10 uM
[3] = 48 h, 1 µM, compound concentration 1 uM
[4] = 48 h, 10 µM, compound concentration 10 uM
[5] = 12 h, 1 µM, compound concentration 1 uM
[6] = 12 h, 10 µM, compound concentration 10 uM

SMILES: COc1cc(OC)cc(C(=O)NNC(=O)Nc2cccc3ccccc23)c1
- Population Mitotic Cells (%) (HEK-293T; [1]): 74% and 65%
- Population Normal (%) (HEK-293T; [1]): 91% and 93%
- Population Pyknosed Nuclei (%) (HEK-293T; [1]): 5% and 6%
- Population Tubulin-Different-Phenotype (%) (HEK-293T; [1]): 28% and 29%
- Total Cell Count (HEK-293T; [1]): 1130 and 899
- Population Apoptotic (%) (HEK-293T; [2]): 36% and 29%
- Population Fragmented Nuclei (%) (HEK-293T; [2]): 4% and 6%
- Population Healthy Nuclei (%) (HEK-293T; [2]): 84% and 86%
- Population Hoechst High Intensity Objects (%) (HEK-293T; [2]): 6% and 4%
- Population Membrane Permeable-Phenotype (%) (HEK-293T; [2]): 4% and 3%
- Population Mitochondria Different-Phenotype (%) (HEK-293T; [2]): 9% and 4%
- Population Mitotic Cells (%) (HEK-293T; [2]): 63% and 70%
- Population Normal (%) (HEK-293T; [2]): 93% and 95%
- Population Pyknosed Nuclei (%) (HEK-293T; [2]): 11% and 6%
- Population Tubulin-Different-Phenotype (%) (HEK-293T; [2]): 50% and 27%
- Total Cell Count (HEK-293T; [2]): 700 and 1003
- Population Apoptotic (%) (HEK-293T; [3]): 8% and 15%
- Population Fragmented Nuclei (%) (HEK-293T; [3]): 12% and 9%
- Population Healthy Nuclei (%) (HEK-293T; [3]): 84% and 87%
- Population Hoechst High Intensity Objects (%) (HEK-293T; [3]): 9%
- Population Membrane Permeable-Phenotype (%) (HEK-293T; [3]): 4%
- Population Mitochondria Different-Phenotype (%) (HEK-293T; [3]): 0%
- Population Mitotic Cells (%) (HEK-293T; [3]): 91% and 84%
- Population Normal (%) (HEK-293T; [3]): 91% and 90%
- Population Pyknosed Nuclei (%) (HEK-293T; [3]): 3% and 2%
- Population Tubulin-Different-Phenotype (%) (HEK-293T; [3]): 11% and 16%
- Total Cell Count (HEK-293T; [3]): 2889 and 1933
- Population Apoptotic (%) (HEK-293T; [4]): 8% and 17%
- Population Fragmented Nuclei (%) (HEK-293T; [4]): 10% and 12%
- Population Healthy Nuclei (%) (HEK-293T; [4]): 82% and 84%
- Population Hoechst High Intensity Objects (%) (HEK-293T; [4]): 6% and 8%
- Population Membrane Permeable-Phenotype (%) (HEK-293T; [4]): 4% and 5%
- Population Mitochondria Different-Phenotype (%) (HEK-293T; [4]): 3% and 0%
- Population Mitotic Cells (%) (HEK-293T; [4]): 91% and 82%
- Population Normal (%) (HEK-293T; [4]): 93% and 91%
- Population Pyknosed Nuclei (%) (HEK-293T; [4]): 6% and 3%
- Population Tubulin-Different-Phenotype (%) (HEK-293T; [4]): 30% and 17%
- Total Cell Count (HEK-293T; [4]): 1120 and 2017
- Population Apoptotic (%) (U2OS; [5]): 66% and 60%
- Population Healthy Nuclei (%) (U2OS; [5]): 65% and 85%
- Population Hoechst High Intensity Objects (%) (U2OS; [5]): 0%
- Population Membrane Permeable-Phenotype (%) (U2OS; [5]): 7% and 3%
- Population Mitochondria Different-Phenotype (%) (U2OS; [5]): 0%
- Population Mitotic Cells (%) (U2OS; [5]): 33% and 39%
- Population Normal (%) (U2OS; [5]): 100%
- Population Pyknosed Nuclei (%) (U2OS; [5]): 15% and 11%
- Population Tubulin-Different-Phenotype (%) (U2OS; [5]): 53% and 88%
- Population Healthy Nuclei (%) (U2OS; [6]): 80% and 64%
- Population Hoechst High Intensity Objects (%) (U2OS; [6]): 0%
- Population Membrane Permeable-Phenotype (%) (U2OS; [6]): 0% and 5%
- Population Mitochondria Different-Phenotype (%) (U2OS; [6]): 0%
- Population Mitotic Cells (%) (U2OS; [6]): 57% and 90%
- Population Normal (%) (U2OS; [6]): 100%
- Population Pyknosed Nuclei (%) (U2OS; [6]): 15% and 19%
- Population Tubulin-Different-Phenotype (%) (U2OS; [6]): 71% and 38%
- Population Apoptotic (%) (U2OS; [1]): 51% and 100%
- Population Fragmented Nuclei (%) (U2OS; [1]): 4% and 12%
- Population Healthy Nuclei (%) (U2OS; [1]): 83% and 79%
- Population Hoechst High Intensity Objects (%) (U2OS; [1]): 0%
- Population Membrane Permeable-Phenotype (%) (U2OS; [1]): 2% and 0%
- Population Mitochondria Different-Phenotype (%) (U2OS; [1]): 0%
- Population Normal (%) (U2OS; [1]): 99% and 100%
- Population Pyknosed Nuclei (%) (U2OS; [1]): 11% and 8%
- Population Tubulin-Different-Phenotype (%) (U2OS; [1]): 89% and 36%
- Population Apoptotic (%) (U2OS; [2]): 34% and 30%
- Population Fragmented Nuclei (%) (U2OS; [2]): 5% and 6%
- Population Healthy Nuclei (%) (U2OS; [2]): 83% and 73%
- Population Hoechst High Intensity Objects (%) (U2OS; [2]): 0%
- Population Membrane Permeable-Phenotype (%) (U2OS; [2]): 0% and 4%
- Population Mitochondria Different-Phenotype (%) (U2OS; [2]): 0% and 4%
- Population Mitotic Cells (%) (U2OS; [2]): 65% and 69%
- Population Normal (%) (U2OS; [2]): 100%
- Population Pyknosed Nuclei (%) (U2OS; [2]): 11% and 20%
- Population Tubulin-Different-Phenotype (%) (U2OS; [2]): 81% and 50%
- Population Apoptotic (%) (U2OS; [3]): 64% and 50%
- Population Fragmented Nuclei (%) (U2OS; [3]): 3% and 6%
- Population Healthy Nuclei (%) (U2OS; [3]): 88% and 85%
- Population Hoechst High Intensity Objects (%) (U2OS; [3]): 0%
- Population Membrane Permeable-Phenotype (%) (U2OS; [3]): 0% and 4%
- Population Mitochondria Different-Phenotype (%) (U2OS; [3]): 0% and 4%
- Population Mitotic Cells (%) (U2OS; [3]): 35% and 50%
- Population Normal (%) (U2OS; [3]): 100%
- Population Pyknosed Nuclei (%) (U2OS; [3]): 7% and 8%
- Population Tubulin-Different-Phenotype (%) (U2OS; [3]): 92% and 47%
- Population Apoptotic (%) (U2OS; [4]): 60% and 63%
- Population Fragmented Nuclei (%) (U2OS; [4]): 5% and 2%
- Population Healthy Nuclei (%) (U2OS; [4]): 68% and 90%
- Population Hoechst High Intensity Objects (%) (U2OS; [4]): 2% and 0%
- Population Membrane Permeable-Phenotype (%) (U2OS; [4]): 3% and 1%
- Population Mitochondria Different-Phenotype (%) (U2OS; [4]): 4% and 0%
- Population Mitotic Cells (%) (U2OS; [4]): 39% and 36%
- Population Normal (%) (U2OS; [4]): 97% and 100%
- Population Tubulin-Different-Phenotype (%) (U2OS; [4]): 52% and 84%

— ChEMBL document CHEMBL5303300, “EUbOPEN Chemogenomics Library - Multiplex” (2023)
